Measured values as given in ChEMBL document CHEMBL1138386, “Discovery of potent and selective PKC-theta inhibitors” (Bioorg Med Chem Lett, 2007).

Assays:
[1] = molecular target: T1, Protein kinase C theta type (Homo sapiens, UniProt Q04759); assay: Inhibition of PKCtheta by FP assay
Procedure, shortened: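 Recombinant PKC-θ, […], in 20 mM Hepes pH 7.6 with 0.1 mM CaCl2, 10 mM MgCl2, 0.01% Chaps, TCEP, Na orthovanadate and protease inhibitor cocktail. Enzyme pre-incubated with compound dilutions for 10 min at rt. Phosphopeptide read by competition FP using fluorescein-labelled phosphopeptide tracer and anti-phosphoserine antibody in quench buffer.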

[2] = system: T-cell; assay: Inhibition of IL2 production in […]-stimulated human CD4+ T cells; type: functional, cell-based; conditions: in the assay text read “anti-CD3/anti-CD28” for “anti-CD3/anti-CD8”
Procedure, shortened: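 Human CD4+ T cells isolated from whole blood by positive selection. Cells activated through TCR and CD28 with anti-CD3 and anti-CD28 mAbs. 50,000 cells/well exposed to compound dilutions at 0.125% DMSO final, or DMSO alone, overnight at 37 °C. Supernatant IL-2 measured by ELISA after 1:10 dilution.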

[3] = molecular target: Cytochrome P450 2C9 (Homo sapiens, UniProt P11712); assay: Inhibition of CYP2C9; type: ADME
Sequence of Cytochrome P450 2C9 (P11712 whole entry): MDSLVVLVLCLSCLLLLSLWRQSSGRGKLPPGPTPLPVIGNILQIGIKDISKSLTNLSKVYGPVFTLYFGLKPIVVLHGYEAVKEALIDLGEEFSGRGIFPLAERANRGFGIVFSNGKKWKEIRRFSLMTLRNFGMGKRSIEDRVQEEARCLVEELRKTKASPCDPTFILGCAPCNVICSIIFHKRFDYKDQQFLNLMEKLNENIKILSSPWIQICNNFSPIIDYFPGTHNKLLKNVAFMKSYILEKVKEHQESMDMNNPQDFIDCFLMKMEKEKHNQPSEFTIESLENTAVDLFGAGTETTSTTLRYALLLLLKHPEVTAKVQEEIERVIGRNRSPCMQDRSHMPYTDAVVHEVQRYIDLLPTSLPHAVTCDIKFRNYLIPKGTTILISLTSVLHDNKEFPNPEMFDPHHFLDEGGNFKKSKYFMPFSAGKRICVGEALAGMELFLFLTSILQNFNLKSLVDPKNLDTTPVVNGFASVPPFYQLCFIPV

[4] = molecular target: Cytochrome P450 2D6 (Homo sapiens, UniProt P10635); assay: Inhibition of CYP2D6; type: ADME
Sequence of Cytochrome P450 2D6 (P10635 whole entry): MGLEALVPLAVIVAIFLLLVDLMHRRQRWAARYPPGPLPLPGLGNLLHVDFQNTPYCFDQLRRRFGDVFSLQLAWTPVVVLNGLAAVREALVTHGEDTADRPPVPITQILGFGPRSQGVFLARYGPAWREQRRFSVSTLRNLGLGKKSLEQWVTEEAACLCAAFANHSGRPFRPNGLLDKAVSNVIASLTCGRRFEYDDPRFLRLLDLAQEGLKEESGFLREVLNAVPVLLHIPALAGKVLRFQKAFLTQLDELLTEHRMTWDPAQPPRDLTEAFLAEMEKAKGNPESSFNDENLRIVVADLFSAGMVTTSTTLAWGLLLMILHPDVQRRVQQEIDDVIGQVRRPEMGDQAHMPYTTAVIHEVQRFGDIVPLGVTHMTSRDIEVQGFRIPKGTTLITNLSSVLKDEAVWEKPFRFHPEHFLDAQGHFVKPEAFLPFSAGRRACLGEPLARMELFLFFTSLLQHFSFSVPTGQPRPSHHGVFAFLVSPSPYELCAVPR

[5] = molecular target: T2, Cytochrome P450 3A4 (Homo sapiens, UniProt P08684); assay: Inhibition of CYP3A4 in presence of BFC substrate; type: ADME
T2 sequence (P08684 whole entry): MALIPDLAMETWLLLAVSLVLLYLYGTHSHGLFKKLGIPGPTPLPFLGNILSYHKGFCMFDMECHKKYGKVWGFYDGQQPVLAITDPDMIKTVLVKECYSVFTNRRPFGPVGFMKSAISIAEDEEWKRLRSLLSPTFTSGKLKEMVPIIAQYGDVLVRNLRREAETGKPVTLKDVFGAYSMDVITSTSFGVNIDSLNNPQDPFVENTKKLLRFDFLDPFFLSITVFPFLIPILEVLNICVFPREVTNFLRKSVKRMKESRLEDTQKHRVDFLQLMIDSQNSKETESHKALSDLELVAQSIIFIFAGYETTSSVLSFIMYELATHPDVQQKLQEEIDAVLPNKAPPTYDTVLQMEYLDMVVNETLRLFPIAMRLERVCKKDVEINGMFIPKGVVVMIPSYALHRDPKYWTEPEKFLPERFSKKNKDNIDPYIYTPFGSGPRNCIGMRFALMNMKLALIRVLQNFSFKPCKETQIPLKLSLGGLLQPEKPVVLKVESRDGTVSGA

[6] = Stability in human liver microsomes; type: ADME, Microsome
[7] = Permeability across Caco-2 cells from apical to basolateral side; type: ADME, cell-based; conditions: human, read-out: permeability
[8] = Permeability across Caco-2 cells from basolateral to apical side; type: ADME, cell-based; conditions: human, read-out: permeability
[9] = molecular target: T2, Cytochrome P450 3A4; assay: Inhibition of CYP3A4 in presence of BQ substrate; type: ADME
[10] = molecular target: T1, Protein kinase C theta type; assay: Inhibition of PKCtheta in presence of 50 uM ATP
[11] = molecular target: T1, Protein kinase C theta type; assay: Inhibition of PKCtheta in presence of 100 uM ATP

T1 sequence (Q04759 whole entry): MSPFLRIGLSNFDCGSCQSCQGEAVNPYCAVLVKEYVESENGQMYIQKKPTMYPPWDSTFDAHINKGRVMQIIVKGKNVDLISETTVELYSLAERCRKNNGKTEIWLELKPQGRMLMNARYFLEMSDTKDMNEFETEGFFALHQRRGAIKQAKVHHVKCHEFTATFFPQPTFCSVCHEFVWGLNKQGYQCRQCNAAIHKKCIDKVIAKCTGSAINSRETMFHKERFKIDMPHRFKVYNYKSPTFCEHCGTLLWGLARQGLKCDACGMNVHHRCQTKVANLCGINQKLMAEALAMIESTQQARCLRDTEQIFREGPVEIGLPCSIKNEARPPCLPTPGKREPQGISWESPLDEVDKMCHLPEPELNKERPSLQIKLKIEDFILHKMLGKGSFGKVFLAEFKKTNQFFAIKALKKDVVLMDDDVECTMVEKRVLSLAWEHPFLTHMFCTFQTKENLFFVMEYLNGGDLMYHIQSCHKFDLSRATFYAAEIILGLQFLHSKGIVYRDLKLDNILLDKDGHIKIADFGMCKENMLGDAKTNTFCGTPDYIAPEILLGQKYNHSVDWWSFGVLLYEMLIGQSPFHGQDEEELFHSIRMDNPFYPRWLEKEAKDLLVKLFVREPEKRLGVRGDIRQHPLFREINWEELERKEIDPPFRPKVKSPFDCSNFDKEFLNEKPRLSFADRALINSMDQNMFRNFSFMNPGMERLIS

IC50 [1]	Compound	also measured
0.083 µM	NCC1CCC(CNc2nc(NCc3cccc(F)c3)ncc2[N+](=O)[O-])CC1 (stereo unspecified)	–
0.022 µM	NCC1CCC(CNc2nc(NCc3cccc(F)c3F)ncc2[N+](=O)[O-])CC1 (stereo unspecified)	–
0.013 µM	Cc1cccc(CNc2ncc([N+](=O)[O-])c(NCC3CCC(CN)CC3)n2)c1C (stereo unspecified)	–
0.91 µM	Cc1ccc(C)c(CNc2ncc([N+](=O)[O-])c(NCC3CCC(CN)CC3)n2)c1 (stereo unspecified)	–
0.21 µM	NCC1CCC(CNc2nc(NCc3ccc(F)cc3)ncc2[N+](=O)[O-])CC1 (stereo unspecified)	–
12 µM	COc1ccc(CNc2ncc([N+](=O)[O-])c(NCC3CCC(CN)CC3)n2)cc1 (stereo unspecified)	–
0.015 µM	NCC1CCC(CNc2nc(NCc3ccccc3C(F)F)ncc2[N+](=O)[O-])CC1 (stereo unspecified)	–
0.1 µM	NCC1CCC(CNc2nc(NCc3ccc(F)cc3F)ncc2[N+](=O)[O-])CC1 (stereo unspecified)	–
2.2 µM	NCC1CCC(CNc2nc(NC(=O)c3ccccc3Br)ncc2[N+](=O)[O-])CC1 (stereo unspecified)	–
0.018 µM	NC[C@H]1CC[C@@H](CNc2nc(NCc3ccccc3Cl)ncc2[N+](=O)[O-])CC1	–
0.054 µM	CN(C)CC1CCC(CNc2nc(NCc3ccccc3Cl)ncc2[N+](=O)[O-])CC1 (stereo unspecified)	IC50 [2]: 0.19 µM; IC50 [3]: 8.4 µM; IC50 [4]: 1.7 µM; IC50 [5]: 1.7 µM; half-life [6]: 40 min; Papp A→B [7]: 10.6 ×10⁻⁶ cm/s; Papp B→A [8]: 10.2 ×10⁻⁶ cm/s; IC50 [9]: 13 µM
0.09 µM	O=[N+]([O-])c1cnc(NCc2ccccc2Cl)nc1NCC1CCNCC1	IC50 [2]: 0.72 µM; IC50 [3]: 17.6 µM; IC50 [4]: > 30 µM; IC50 [5]: 28 µM; half-life [6]: 66 min; Papp A→B [7]: 8.1 ×10⁻⁶ cm/s; Papp B→A [8]: 10.6 ×10⁻⁶ cm/s; IC50 [9]: > 30 µM
0.006 µM	NCC1CCC(CNc2nc(NCc3ccccc3SC(F)(F)F)ncc2[N+](=O)[O-])CC1 (stereo unspecified)	–
0.005 µM	NCC1CCC(CNc2nc(NCc3ccccc3Br)ncc2[N+](=O)[O-])CC1 (stereo unspecified)	–
0.039 µM	NCC1CCC(CNc2nc(NCc3ccccc3-c3ccccc3)ncc2[N+](=O)[O-])CC1 (stereo unspecified)	–
0.042 µM	NCC1CCC(CNc2nc(NCc3c(F)cccc3F)ncc2[N+](=O)[O-])CC1 (stereo unspecified)	–
0.008 µM	NCC1CCC(CNc2nc(NCc3cccc(Cl)c3Cl)ncc2[N+](=O)[O-])CC1 (stereo unspecified)	–
0.027 µM	NCC1CCC(CNc2nc(NCc3ccc(Cl)cc3Cl)ncc2[N+](=O)[O-])CC1 (stereo unspecified)	–
2.5 µM	CC(C)(Nc1ncc([N+](=O)[O-])c(NCC2CCC(CN)CC2)n1)c1ccccc1 (stereo unspecified)	–
3.7 µM	C[C@H](Nc1ncc([N+](=O)[O-])c(NCC2CCC(CN)CC2)n1)c1ccccc1 (stereo partly specified)	–
0.003 µM	NCC1CCCC(CNc2nc(NCc3ccccc3Cl)ncc2[N+](=O)[O-])C1 (stereo unspecified)	–

IC50 [1]	Compound	also measured
0.45 µM	NCCCCCNc1nc(NCc2ccccc2Cl)ncc1[N+](=O)[O-]	–
0.11 µM	NCCCCCCCNc1nc(NCc2ccccc2Cl)ncc1[N+](=O)[O-]	–
0.007 µM	NCC1CCC(CNc2nc(NCc3cc(Cl)ccc3Cl)ncc2[N+](=O)[O-])CC1 (stereo unspecified)	–
0.046 µM	Cc1c(Cl)cccc1CNc1ncc([N+](=O)[O-])c(NCC2CCC(CN)CC2)n1 (stereo unspecified)	–
4.4 µM	NCC1CCC(CNc2nc(N[C@H]3CCc4ccccc43)ncc2[N+](=O)[O-])CC1 (stereo partly specified)	–
0.46 µM	NCC1CCC(CNc2nc(N[C@@H]3CCc4ccccc43)ncc2[N+](=O)[O-])CC1 (stereo partly specified)	–
0.046 µM	NCC1CCC(CNc2nc(NCc3ccccc3Cl)ncc2[N+](=O)[O-])CC1 (stereo unspecified)	IC50 [10]: 0.29 µM; IC50 [11]: 0.63 µM; IC50 [2]: 0.084 µM; IC50 [3]: 1 µM; IC50 [4]: 4.3 µM; IC50 [5]: 0.7 µM; half-life [6]: 48 min; Papp A→B [7]: 4 ×10⁻⁶ cm/s; Papp B→A [8]: 6.9 ×10⁻⁶ cm/s; IC50 [9]: 1.4 µM
0.17 µM	NCC1CCC(CNc2nc(NCc3ccc(Cl)cc3)ncc2[N+](=O)[O-])CC1 (stereo unspecified)	–
0.18 µM	Cc1ccccc1CCNc1ncc([N+](=O)[O-])c(NCC2CCC(CN)CC2)n1 (stereo unspecified)	–
0.13 µM	NCC1CCC(CNc2nc(NCCc3ccccc3F)ncc2[N+](=O)[O-])CC1 (stereo unspecified)	–
4.2 µM	NCC1CCC(CNc2nc(Nc3cc(Cl)cc(Cl)c3)ncc2C(F)(F)F)CC1 (stereo unspecified)	–
0.64 µM	NCC1CCC(CNc2nc(Nc3cccc(Cl)c3)ncc2C(F)(F)F)CC1 (stereo unspecified)	–
0.077 µM	NCC1CCC(CNc2nc(NCCc3ccc(F)cc3)ncc2[N+](=O)[O-])CC1 (stereo unspecified)	–
0.5 µM	NCC1CCC(CNc2nc(NCc3ccccc3)ncc2[N+](=O)[O-])CC1 (stereo unspecified)	–
0.031 µM	NCC1CCC(CNc2nc(NC3Cc4ccccc4C3)ncc2[N+](=O)[O-])CC1 (stereo unspecified)	–
0.094 µM	NCC1CCC(CNc2nc(NCCc3ccccc3)ncc2[N+](=O)[O-])CC1 (stereo unspecified)	–
0.012 µM	NCC1CCC(CNc2nc(NCc3ccccc3C(F)(F)F)ncc2[N+](=O)[O-])CC1 (stereo unspecified)	–
0.018 µM	NCC1CCC(CNc2nc(NCc3ccccc3OC(F)(F)F)ncc2[N+](=O)[O-])CC1 (stereo unspecified)	–
0.09 µM	NCC1CCC(CNc2nc(NCCCCc3ccccc3)ncc2[N+](=O)[O-])CC1 (stereo unspecified)	–
0.054 µM	NCC1CCC(CNc2nc(NCCc3cccc(F)c3)ncc2[N+](=O)[O-])CC1 (stereo unspecified)	–
0.16 µM	NCc1ccc(CNc2nc(NCc3ccccc3Cl)ncc2[N+](=O)[O-])cc1	–

IC50 [1]	Compound	also measured
0.2 µM	NCc1cccc(CNc2nc(NCc3ccccc3Cl)ncc2[N+](=O)[O-])c1	–
> 10 µM	NCCCNc1nc(NCc2ccccc2Cl)ncc1[N+](=O)[O-]	–
5.7 µM	C[C@@H](Nc1ncc([N+](=O)[O-])c(NCC2CCC(CN)CC2)n1)c1ccccc1 (stereo partly specified)	–
0.005 µM	CSc1ccccc1CNc1ncc([N+](=O)[O-])c(NCC2CCC(CN)CC2)n1 (stereo unspecified)	IC50 [2]: 0.14 µM; IC50 [3]: 1.4 µM; IC50 [4]: 4.7 µM; IC50 [5]: 6.9 µM; half-life [6]: 65 min; Papp A→B [7]: 1.6 ×10⁻⁶ cm/s; Papp B→A [8]: 1.9 ×10⁻⁶ cm/s; IC50 [9]: > 30 µM
0.68 µM	NCC1CCC(CNc2nc(Nc3cc(Cl)cc(Cl)c3)ncc2[N+](=O)[O-])CC1 (stereo unspecified)	–
0.4 µM	NCC1CCC(CNc2nc(NCc3cc(Cl)cc(Cl)c3)ncc2[N+](=O)[O-])CC1 (stereo unspecified)	–
1.5 µM	COc1cc(CNc2ncc([N+](=O)[O-])c(NCC3CCC(CN)CC3)n2)cc(OC)c1 (stereo unspecified)	–
0.21 µM	COc1cccc(CNc2ncc([N+](=O)[O-])c(NCC3CCC(CN)CC3)n2)c1 (stereo unspecified)	–
0.048 µM	NCC1CCC(CNc2nc(NCc3ccccc3F)ncc2[N+](=O)[O-])CC1 (stereo unspecified)	–
0.017 µM	COc1ccccc1CNc1ncc([N+](=O)[O-])c(NCC2CCC(CN)CC2)n1 (stereo unspecified)	–
0.029 µM	NC[C@H]1CC[C@H](CNc2nc(NCc3ccccc3Cl)ncc2[N+](=O)[O-])CC1	–
0.035 µM	NCC1CCC(CNc2nc(NCc3cc(F)ccc3F)ncc2[N+](=O)[O-])CC1 (stereo unspecified)	–
0.06 µM	NCC1CCC(CNc2nc(Nc3cccc(Cl)c3)ncc2[N+](=O)[O-])CC1 (stereo unspecified)	–
0.011 µM	NCC1CCC(CNc2nc(NCc3ccccc3[N+](=O)[O-])ncc2[N+](=O)[O-])CC1 (stereo unspecified)	–
0.27 µM	NCC1CCC(CNc2nc(NCCCc3ccccc3)ncc2[N+](=O)[O-])CC1 (stereo unspecified)	–
> 10 µM	O=[N+]([O-])c1cnc(NCc2ccccc2Cl)nc1NCC1CCCCC1	–
> 10 µM	CC(=O)NCC1CCC(CNc2nc(NCc3ccccc3Cl)ncc2[N+](=O)[O-])CC1 (stereo unspecified)	–
0.034 µM	Cc1ccccc1CNc1ncc([N+](=O)[O-])c(NCC2CCC(CN)CC2)n1 (stereo unspecified)	–
0.085 µM	NCC1CCC(CNc2nc(NCc3cccc(Cl)c3)ncc2[N+](=O)[O-])CC1 (stereo unspecified)	–
0.039 µM	Cc1cccc(CNc2ncc([N+](=O)[O-])c(NCC3CCC(CN)CC3)n2)c1 (stereo unspecified)	–
